High-throughput results as filed in PubChem.
An excerpt weighted towards active compounds, which were near 1.6% of everything screened.
NR1D1 modulator = Rev-erb alpha (human) modulation | activity, % at 10 µM | 0.79% of 370,000 active | P20393 | AID 1259318 | Rev-erbα–FITC-DNA binding, fluorescence polarization, 90 min;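 active = activity above about 14%, limit read from the data; passing the limit was not always enough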;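 note: 0% = DMSO wells with 35 nM protein and 100% = DMSO wells with 750 nM protein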
Target sequence (P20393 whole entry, looked up): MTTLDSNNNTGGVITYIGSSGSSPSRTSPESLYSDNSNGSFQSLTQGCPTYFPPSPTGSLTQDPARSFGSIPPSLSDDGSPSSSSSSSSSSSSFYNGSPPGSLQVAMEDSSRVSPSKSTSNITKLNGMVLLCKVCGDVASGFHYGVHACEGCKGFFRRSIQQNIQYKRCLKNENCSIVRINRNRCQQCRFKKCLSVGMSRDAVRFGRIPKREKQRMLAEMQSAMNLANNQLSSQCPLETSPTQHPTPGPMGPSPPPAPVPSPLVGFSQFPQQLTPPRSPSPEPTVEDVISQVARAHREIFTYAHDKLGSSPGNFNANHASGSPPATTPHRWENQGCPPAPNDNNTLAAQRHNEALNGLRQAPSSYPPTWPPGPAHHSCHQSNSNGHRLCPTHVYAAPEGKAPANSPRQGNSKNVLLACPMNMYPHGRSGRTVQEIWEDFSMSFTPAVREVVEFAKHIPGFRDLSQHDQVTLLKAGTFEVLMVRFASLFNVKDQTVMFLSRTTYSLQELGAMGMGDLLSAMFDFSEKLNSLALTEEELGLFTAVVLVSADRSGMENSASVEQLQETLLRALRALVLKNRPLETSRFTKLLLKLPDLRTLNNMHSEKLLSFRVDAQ
NR2E3 ag-1 = human photoreceptor-specific nuclear receptor agonism; Q9Y5X4; CHO-S Gal4-NCOR/VP16-NR2E3 two-hybrid, luciferase; inhibition of corepressor binding, % at 3.98 µM; 0.35% of 360,000 active;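 active = inhibition above the mean of all tested compounds plus 3 SD, cut at about 70% in these data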;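 note: 0% = DMSO with NR2E3 transfected cells and 100% = cells lacking NR2E3 construct; higher means lower luciferase signal from less NR2E3 corepressor binding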
PG9 binder = PG9 antibody binding by small molecule; TR-FRET gp120-PG9 antibody binding; inhibition, % at 6.7 µM; 0.43% of 360,000 active; in the data active = inhibition above about 8.5%
NR2E3 ag-2 = agonists of human nuclear receptor NR2E3; inhibition of corepressor binding, % at 4.78 µM; AID 2300; GST-NR2E3/biotin-RetCOR TR-FRET, 1536-well; 0.12% of 320,000 active;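 active = percent inhibition above the cutoff of mean plus 3 SD of all tested compounds, set per screening campaign, cut at about 20% in these data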;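 note: 0% = DMSO wells and 100% = biotin wells as full block of FRET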
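Test system – NR2E3–RetCOR corepressor complex · Quantity – NR2E3 fusion 1.35 nM · Buffer or medium – Tris pH 7.5 · Incubation – Compound–protein incubation for 5 h at 4 °C · Technique – TR-FRET, Eu(K)-anti-GST donor, streptavidin-D2 acceptor, ex 340, em 617/671 nm · Evaluation – percent inhibition of 671/617 nm emission ratio versus biotin and DMSO controls · Plate – 1536-well format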
PKA-R2B activ = PKA-R2B complex activation; P22694+P31323; PKA-R2B holoenzyme dissociation, Cy5-IP20 fluorescence polarization; R2B truncated from residue 108, S112A mutant; 0% DMSO only, 100% 113 µM cGMP; activation, % at 11.4 µM; 0.079% of 340,000 active; AID 504700;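 active = activation above a cutoff set at the mean over all compounds plus 3 SD, cut at about 18% in these data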;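 note: higher means more holoenzyme dissociation and a rise in polarization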
PKA-R1A act = activates the PKA-R1A holoenzyme complex; 0.083% of 340,000 active; PKA-R1A dissociation, Cy5-IP20 fluorescence polarization; scaled: DMSO 0%, 113 µM cGMP 100%; activation, % at 11.4 µM; P00514+P68181;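 active = percent activation above the mean of all tested compounds plus 3 SD, cut at about 19% in these data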;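 note: higher means more PKAc released from R1A so a rise in polarization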
PG9 binder conf = PG9 antibody binding, confirmed. shares compounds with PG9 binder. TR-FRET PG9 antibody binding, biochemical. inhibition, % at 6.7 µM. 90% of 1,500 active; in the data active = inhibition above about 9%
PGV04 Ab binding = counter-screen for PG9 binders: binding control antibody PGV04. shares compounds with PG9 binder. TR-FRET PGV04 antibody-gp120 binding, biochemical. inhibition, % at 6.7 µM. 95% of 1,500 active; in the data active = inhibition above about 9.5%
PG9 bind DR = PG9 antibody binding, dose response | shares compounds with PG9 binder | TR-FRET PG9 antibody-gp120 binding inhibition | IC50, µM | 95 tested, under 10 active | AID 651848; in the data active = IC50 below about 10 µM
PGV04 binding DR = counter-screen for PG9 binders: binding to control antibody PGV04. shares compounds with PG9 binder. TR-FRET binding to control antibody PGV04. IC50, µM. 20% of 95 active
PG126 binding DR = binds control antibody PG126 in PG9 counter-screen; TR-FRET binding to antibody PG126, counterscreen; shares compounds with PG9 binder; IC50, µM; 20% of 95 active
Rev-erbA confirm = confirmation of modulators of human Rev-erb alpha DNA binding | shares compounds with NR1D1 modulator | Rev-erb alpha FITC-DNA binding, fluorescence polarization, 90 min | activation, % at 25 µM | 61% of 3,000 active;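 active = activation at or above a set limit, or at least 3 SD above the negative control mean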;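 note: 0% = 35 nM protein with DMSO and 100% = 750 nM protein high control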
RORg counter = affects RORgamma DNA binding in a Rev-erb alpha counter-screen; 8% of 910 active; AID 1259320; purified RORgamma protein-FITC-DNA binding, fluorescence polarization; IC50, µM; shares compounds with NR1D1 modulator;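 active = Compounds whose fitted half-maximal concentration for disrupting protein-DNA binding is below 10 micromolar; the record names Rev-erb in its text, so the target is in doubt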
Starred values were filed as active, the others as inactive; i = inactive; . = no result shown. Cut-off read from the data, not from the text of the source, unless noted: active = IC50 below about 9 µM; inactive = the rest.

SMILES	NR1D1 modulator	NR2E3 ag-1	PG9 binder	NR2E3 ag-2	PKA-R2B activ	PKA-R1A act	PG9 binder conf	PGV04 Ab binding	Rev-erbA confirm	others
CN(C)c1ccc(P(=O)(Nc2ccc([N+](=O)[O-])cc2)N2CCOCC2)c(NC(=O)c2cccs2)c1 (configuration not stated)	-6	10	-1	-1	-7	5	.	.	.
O=C(CCc1nc2sc3c(c2c(=O)[nH]1)CCCC3)Nc1cccc(Cl)c1	30*	41	36*	0	-3	4	28*	38*	21*
Cc1cc(NC(=O)CSc2nc(C(C)(C)C)nc3ccccc23)no1	36*	-28	36*	-1	3	0	44*	55*	13
COc1ccc2c(c1)oc(=O)c1c3ccccc3[nH]c21	75*	-71	13*	.	1	7	8.9*	21*	62*	RORg counter=>40
CCc1ccc(NC(=O)CSc2nnc(-c3n[nH]c4ccccc34)n2-c2ccccc2)cc1	34*	-3	9.8*	0	-12	0	15*	24*	38*	RORg counter=>40
Nc1nc2ccc(Cl)cc2cc1C(=O)NC1CC1	2	14	1	.	.	.	.	.	.
Cc1nc(C(=O)Nc2ccccc2Cl)cc2c1[nH]c1ccccc12	21*	-41	22*	3	-6	-10	12*	26*	8
O=C(NCCN1CCC(n2c(=O)[nH]c3cc(Cl)ccc32)CC1)c1ccc(F)cc1	1	.	-1	.	.	.	.	.	.
CCc1ccc2[nH]c3nc(C)cc(C)c3c(=O)c2c1	30*	-92	25*	-6	14	6	16*	23*	25*
Cc1ccc(CN2CC(C(=O)Nc3nc(C)cs3)CC2=O)cc1 (configuration not stated)	2	9	-2	.	11	5	.	.	.
Cc1cc(C)c2nc(SCC(=O)N3CC(=O)Nc4ccccc43)c(C#N)cc2c1	98*	-18	13*	2	8	-4	11*	24*	64*	RORg counter=>40
CCOc1ncccc1C(=O)Nc1ccc(Cl)c(S(=O)(=O)N2CCCC2)c1	33*	23	11*	-1	-11	-7	7	10*	19*
Nc1nc2c(Br)ccc(Br)c2cc1C(=O)NCc1cccc2ccccc12	10	-15	0	.	.	.	.	.	.
O=C(Nc1nnc(-c2ccccc2)s1)c1ccccc1F	-3	-126	0	5	2	-3	.	.	.
Cc1ccc(N=Nc2c(O)n(CN3CCOCC3)c3ccccc23)cc1	.	-115	.	0	-17	-15	.	.	.
CC(=O)c1ccc(N2CCN(S(=O)(=O)c3ccc4c(c3)NC(=O)CO4)CC2)cc1	38*	-1	22*	3	-6	-4	28*	39*	22*
CCSc1nnc(NC(=O)c2cc3c(s2)CCCC3)s1	33*	-6	12*	4	-6	8	23*	18*	38*	PG9 bind DR=>67;PGV04 binding DR=i;PG126 binding DR=i;RORg counter=>40
O=C(CCSc1nnc2ccccn12)Nc1ccc(F)cc1	-2	-20	1	4	-3	2	.	.	.
CCOC(=O)/C(C#N)=C/c1cc2ccccc2nc1N1CCCCC1	43*	9	27*	9	-3	-13	25*	30*	43*	RORg counter=>40
Cc1ccc(S(=O)(=O)N2CCCC2C(=O)N2CCN(c3ccccc3)CC2)cc1C (configuration not stated)	3	.	.	.	.	.	.	.	.
CCOC(=O)c1nn(-c2ccc(C)cc2)c2nc(Nc3ccccc3)cc(=O)n12	-3	-16	-1	3	2	1	.	.	.
COC(=O)CSc1nc2cc3c(cc2cc1C#N)OCO3	58*	-102	15*	-2	8	1	33*	71*	23*
CCNC(=O)C1(C)CCCN1Cc1ccccc1Cl (configuration not stated)	1	-8	-1	.	.	.	.	.	.
O=C(Nc1nnc(SCc2ccccc2)s1)c1cc2c(s1)CCCC2	52*	-27	9.7*	-1	0	-7	21*	17*	34*	PG9 bind DR=i;PGV04 binding DR=i;PG126 binding DR=i;RORg counter=i
CN(C(=O)c1cccc(NC(=O)Cc2ccc(NC(=O)C3CCN(C(=O)CCc4ccccc4)CC3)cc2)c1)C1CCCC1	-8	.	-1	.	.	.	.	.	.
SMILES	NR1D1 modulator	NR2E3 ag-1	PG9 binder	NR2E3 ag-2	PKA-R2B activ	PKA-R1A act	PG9 binder conf	PGV04 Ab binding	Rev-erbA confirm	others
Cc1nonc1NC(=O)CSc1nc2c(C)cccc2cc1C#N	81*	-22	9.8*	-44	-14	3	42*	66*	73*	RORg counter=>40
O=C(Cc1cccc2ccccc12)Nc1ccc(-c2cc3ccccc3oc2=O)cc1	27*	39	19*	2	3	-5	35*	45*	-2
C=CCN(C)C(C#Cc1ccccc1)c1ccccc1C(F)(F)F (configuration not stated)	-2	.	.	.	.	.	.	.	.
O=C(Cc1ccccc1)Nc1nc(=O)c2ccccc2s1	32*	-8	68*	1	-2	6	72*	78*	18*
COC(=O)[C@]12C[C@H](CC(=O)N3CCN(C(=O)C4CC4)CC3)C(=O)N(Cc3cccc4ccccc34)C1=C[C@H](C(C)(C)C)O[C@@H]2C	0	.	.	.	.	.	.	.	.
CC(=O)NC(Cc1ccc(O)cc1)C(=O)O (configuration not stated)	4	.	.	.	.	.	.	.	.
COc1ccc(-c2nc(CSCC(=O)NCCCN3CCCC3=O)c(C)o2)cc1	0	-9	1	0	-8	-2	.	.	.
O=C(Cn1nnc(-c2ccccc2NC(=O)c2ccccc2F)n1)NC1CCCC1	23*	-17	12*	-1	1	-26	40*	43*	27*
O=C(Cc1ccc(Cl)cc1)Nc1ncc([N+](=O)[O-])s1	2	-37	-1	.	-7	-8	.	.	.
